Results: ChEMBL document CHEMBL1131382, “Structure-activity relationship of new growth inhibitors of Trypanosoma cruzi” (J Med Chem, 1998)
Blank lines part the entries; values can stand above or below the compound they belong to.

Assays:
[1] = system: Trypanosoma cruzi; assay: Concentration required to inhibit proliferation of the epimastigote form of Trypanosoma cruzi; assay type: functional, organism-based
In short: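 T. cruzi epimastigotes (Y strain) at 28 °C in brain–heart infusion (37 g/L) with hemin (20 mg/L) and 10% newborn calf serum; inoculum (2–3) × 10⁶ cells/mL, 1 mL. Drugs at 1, 10, 50 and 100 μg/mL, each in quadruplicate, with a drug-free control. Growth read as absorbance at 600 nm; percent inhibition from the change in absorbance of drug-treated versus control cultures between start and end.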

[2] = system: Trypanosoma cruzi; assay: Growth inhibition of the intracellular Trypanosoma cruzi was measured by no. of parasites per 100 myoblasts (T. cruzi ) after 48 hr at the concentration of 0.5 (ug/mL); assay type: functional
[3] = system: Trypanosoma cruzi; assay: Growth inhibition of the intracellular Trypanosoma cruzi was measured by counting percentage of myoblasts with Trypanosoma cruzi parasite after 72 hr (absence of compound); assay type: functional
[4] = system: Trypanosoma cruzi; assay: Growth inhibition of the intracellular Trypanosoma cruzi was measured by no. of parasites per 100 myoblasts (T. cruzi ) after time gap of 48 hr (with out compound); assay type: functional
[5] = system: Trypanosoma cruzi; assay: Growth inhibition of the intracellular Trypanosoma cruzi was measured by counting percentage of myoblasts with Trypanosoma cruzi parasite after 24 hr (absence of compound); assay type: functional
[6] = system: Trypanosoma cruzi; assay: Growth inhibition of the intracellular Trypanosoma cruzi was measured by counting percentage of myoblasts with Trypanosoma cruzi parasite after 72 hr at the concentration of 0.1 (ug/mL); assay type: functional
[7] = system: Trypanosoma cruzi; assay: Growth inhibition of the intracellular Trypanosoma cruzi was measured by no. of parasites per 100 myoblasts (T. cruzi ) after time gap of 72 hr (absence of compound); assay type: functional
[8] = system: Trypanosoma cruzi; assay: Growth inhibition of the intracellular Trypanosoma cruzi was measured by no. of parasites per 100 myoblasts (T. cruzi ) after time gap of 24 hr (with out compound); assay type: functional
[9] = system: Trypanosoma cruzi; assay: Growth inhibition of the intracellular Trypanosoma cruzi was measured by counting percentage of myoblasts with Trypanosoma cruzi parasite after time gap of 48 hr (with out compound); assay type: functional
[10] = system: Trypanosoma cruzi; assay: Growth inhibition of the intracellular Trypanosoma cruzi was measured by counting no. of parasites per 100 myoblasts (T. cruzi ) after 24 h (absence of compound); assay type: functional
[11] = system: Trypanosoma cruzi; assay: Growth inhibition of the intracellular Trypanosoma cruzi was measured by counting percentage of myoblasts with Trypanosoma cruzi parasite after time gap of 48 hr at the concentration of 2.5 ug/mL; assay type: functional
[12] = system: Trypanosoma cruzi; assay: Growth inhibition of the intracellular Trypanosoma cruzi was measured by no. of parasites per 100 myoblasts (T. cruzi ) after time gap of 48 hr at the concentration of 2.5 ug/mL; assay type: functional
[13] = system: Trypanosoma cruzi; assay: Growth inhibition of the intracellular Trypanosoma cruzi was measured by no. of parasites per 100 myoblasts (T. cruzi ) after time gap of 72 hr at the concentration of 1.0 ug/mL; assay type: functional
[14] = system: Trypanosoma cruzi; assay: Growth inhibition of the intracellular Trypanosoma cruzi was measured by no. of parasites per 100 myoblasts (T. cruzi ) after 72 hr at the concentration of 1.0 (ug/mL); assay type: functional
[15] = system: Trypanosoma cruzi; assay: Growth inhibition of the intracellular Trypanosoma cruzi was measured by counting percentage of myoblasts with Trypanosoma cruzi parasite after time gap of 48 hr at the concentration of 5.0 ug/mL; assay type: functional
[16] = system: Trypanosoma cruzi; assay: Growth inhibition of the intracellular Trypanosoma cruzi was measured by counting percentage of myoblasts with Trypanosoma cruzi parasite after 72 hr at the concentration of 0.5 (ug/mL); assay type: functional
[17] = system: Trypanosoma cruzi; assay: Growth inhibition of the intracellular Trypanosoma cruzi was measured by no. of parasites per 100 myoblasts (T. cruzi ) after time gap of 72 hr at the concentration of 5.0 ug/mL; assay type: functional
[18] = system: Trypanosoma cruzi; assay: Growth inhibition of the intracellular Trypanosoma cruzi was measured by counting percentage of myoblasts with Trypanosoma cruzi parasite after time gap of 72h( absence of compound); assay type: functional
[19] = system: Trypanosoma cruzi; assay: Growth inhibition of the intracellular Trypanosoma cruzi was measured by no. of parasites per 100 myoblasts (T. cruzi ) after 48 hr at the concentration of 1.0 (ug/mL); assay type: functional
[20] = system: Trypanosoma cruzi; assay: Growth inhibition of the intracellular Trypanosoma cruzi was measured by no. of parasites per 100 myoblasts (T. cruzi ) after time gap of 48 hr at the concentration of 5.0 ug/mL; assay type: functional
[21] = system: Trypanosoma cruzi; assay: Growth inhibition of the intracellular Trypanosoma cruzi was measured by no. of parasites per 100 myoblasts (T. cruzi ) after time gap of 72 hr at the concentration of 2.5 ug/mL; assay type: functional
[22] = system: Trypanosoma cruzi; assay: Growth inhibition of the intracellular Trypanosoma cruzi was measured by no. of parasites per 100 myoblasts (T. cruzi ) after 72 hr (absence of compound); assay type: functional
[23] = system: Trypanosoma cruzi; assay: Growth inhibition of the intracellular Trypanosoma cruzi was measured by counting no. of parasites per 100 myoblasts (T. cruzi ) after 48 hr (absence of compound); assay type: functional
[24] = system: Trypanosoma cruzi; assay: Growth inhibition of the intracellular Trypanosoma cruzi was measured by counting percentage of myoblasts with Trypanosoma cruzi parasite after 48 hr at the concentration of 0.1 (ug/mL); assay type: functional
[25] = system: Trypanosoma cruzi; assay: Growth inhibition of the intracellular Trypanosoma cruzi was measured by counting percentage of myoblasts with Trypanosoma cruzi parasite after time gap of 72 hr at the concentration of 2.5 ug/mL; assay type: functional
[26] = system: Trypanosoma cruzi; assay: Growth inhibition of the intracellular Trypanosoma cruzi was measured by counting percentage of myoblasts with Trypanosoma cruzi parasite after time gap of 24 hr (with out compound); assay type: functional
[27] = system: Trypanosoma cruzi; assay: Growth inhibition of the intracellular Trypanosoma cruzi was measured by counting percentage of myoblasts with Trypanosoma cruzi parasite after time gap of 72 hr at the concentration of 5.0 ug/mL; assay type: functional
[28] = system: Trypanosoma cruzi; assay: Growth inhibition of the intracellular Trypanosoma cruzi was measured by no. of parasites per 100 myoblasts (T. cruzi ) after time gap of 48 hr at the concentration of 1.0 ug/mL; assay type: functional
[29] = system: Trypanosoma cruzi; assay: Growth inhibition of the intracellular Trypanosoma cruzi was measured by no. of parasites per 100 myoblasts (T. cruzi ) after 72 hr at the concentration of 0.1 (ug/mL); assay type: functional
[30] = system: Trypanosoma cruzi; assay: Growth inhibition of the intracellular Trypanosoma cruzi was measured by counting percentage of myoblasts with Trypanosoma cruzi parasite after 72 hr at the concentration of 1.0 (ug/mL); assay type: functional
[31] = system: Trypanosoma cruzi; assay: Growth inhibition of the intracellular Trypanosoma cruzi was measured by counting percentage of myoblasts with Trypanosoma cruzi parasite after 48 hr at the concentration of 1.0 (ug/mL); assay type: functional
[32] = system: Trypanosoma cruzi; assay: Growth inhibition of the intracellular Trypanosoma cruzi was measured by no. of parasites per 100 myoblasts (T. cruzi ) after 48 hr at the concentration of 0.1 (ug/mL); assay type: functional
[33] = system: Trypanosoma cruzi; assay: Growth inhibition of the intracellular Trypanosoma cruzi was measured by no. of parasites per 100 myoblasts (T. cruzi ) after 72 hr at the concentration of 0.5 (ug/mL); assay type: functional
[34] = system: Trypanosoma cruzi; assay: Growth inhibition of the intracellular Trypanosoma cruzi was measured by counting percentage of myoblasts with Trypanosoma cruzi parasite after time gap of 48 hr at the concentration of 1.0 ug/mL; assay type: functional
[35] = system: Trypanosoma cruzi; assay: Growth inhibition of the intracellular Trypanosoma cruzi was measured by counting percentage of myoblasts with Trypanosoma cruzi parasite after 48 hr (absence of compound); assay type: functional
[36] = system: Trypanosoma cruzi; assay: Growth inhibition of the intracellular Trypanosoma cruzi was measured by counting percentage of myoblasts with Trypanosoma cruzi parasite after 48 hr at the concentration of 0.5 (ug/mL); assay type: functional
[37] = system: Trypanosoma cruzi; assay: Growth inhibition of the intracellular Trypanosoma cruzi was measured by counting percentage of myoblasts with Trypanosoma cruzi parasite after time gap of 72 hr at the concentration of 1.0 ug/mL; assay type: functional

IC50 [1]: 121 µM
Structure (SMILES): c1ccc(COc2ccc(OCCOC3CCCCO3)cc2)cc1 (stereo not given)

IC50 [1]: 96.1 µM
Structure (SMILES): C=CCSC(=S)OCCOc1ccc(Oc2ccccc2)cc1

Structure (SMILES): c1ccc(Oc2ccc(OCC3CS3)cc2)cc1 (stereo not given)
IC50 [1]: 3.9 µM

IC50 [1]: 221 µM
Structure (SMILES): C=CCOc1ccc(Oc2ccccc2)cc1

IC50 [1]: 97 µM
Structure (SMILES): C=CCOc1ccc(Oc2ccccc2)cc1NC(C)=O

IC50 [1]: 41.9 µM
Structure (SMILES): CCOC(=S)SCCOc1ccc(Oc2ccccc2)cc1

IC50 [1]: > 440 µM
Structure (SMILES): C/C=C/Oc1ccc(Oc2ccccc2)cc1

IC50 [1]: > 250 µM
Structure (SMILES): C=CCOc1ccc(Oc2ccc(Br)cc2)cc1

IC50 [1]: 13.4 µM
Structure (SMILES): N#CSCCOc1ccc(Cc2ccccc2)cc1

IC50 [1]: 91 µM
Structure (SMILES): C=CCOc1ccc(Oc2ccccc2)cc1I

IC50 [1]: 17 µM
Structure (SMILES): CCNC(=O)SCCOc1ccc(Oc2ccccc2)cc1

IC50 [1]: 19.1 µM
Structure (SMILES): CC(C)COC(=O)SCCOc1ccc(Oc2ccccc2)cc1

IC50 [1]: > 250 µM
Structure (SMILES): C=CCOc1ccc(Oc2ccc(Cl)cc2)cc1

IC50 [1]: 3.5 µM
Structure (SMILES): N#CSCCCOc1ccc(Oc2ccccc2)cc1

IC50 [1]: 93 µM
Structure (SMILES): Clc1ccc(OCCOC2CCCCO2)c(Cl)c1 (stereo not given)

IC50 [1]: > 330 µM
Structure (SMILES): C=CCOc1ccc(Oc2ccc(C(=O)c3ccccc3)cc2)cc1

IC50 [1]: 282 µM
Structure (SMILES): c1ccc(Cc2ccc(OCCOC3CCCCO3)cc2)cc1 (stereo not given)

IC50 [1]: 15.1 µM
Structure (SMILES): CCOC(=O)SCCOc1ccc(Oc2ccccc2)cc1

IC50 [1]: > 380 µM
Structure (SMILES): CCSC(=O)OC/C=C(\C)CCC1OC1(C)C (stereo not given)

IC50 [1]: 282 µM
Structure (SMILES): C=CCOc1ccc(Cl)cc1Cl

IC50 [1]: 85 µM
Structure (SMILES): Brc1ccc(Oc2ccc(OCCOC3CCCCO3)cc2)cc1 (stereo not given)

IC50 [1]: 37.7 µM
Structure (SMILES): CCSC(=O)SCCOc1ccc(Oc2ccccc2)cc1

Structure (SMILES): N#CSCCOc1ccc(Oc2ccccc2)cc1
R [2]: 98% | Myoblasts with parasites [3]: 27.5% | R [4]: 270.5% | Myoblasts with parasites [5]: 26% | Myoblasts with parasites [6]: 15.5% | R [7]: 733.5% | R [8]: 85% | Myoblasts with parasites [9]: 31.5% | R [10]: 91.8% | Myoblasts with parasites [11]: 20.3% | R [12]: 57% | R [13]: 85.5% | R [14]: 63.5% | Myoblasts with parasites [15]: 19.8% | Myoblasts with parasites [16]: 12.5% | R [17]: 28% | Myoblasts with parasites [18]: 24.8% | R [19]: 69.3% | IC50 [1]: 2.2 µM | R [20]: 48% | R [21]: 76.3% | R [22]: 578.5% | R [23]: 239.5% | Myoblasts with parasites [24]: 22% | Myoblasts with parasites [25]: 17% | Myoblasts with parasites [26]: 38% | Myoblasts with parasites [27]: 8.3% | R [28]: 59.3% | R [29]: 238% | Myoblasts with parasites [30]: 15% | Myoblasts with parasites [31]: 19.3% | R [32]: 218% | R [33]: 124.5% | Myoblasts with parasites [34]: 20.5% | Myoblasts with parasites [35]: 21.5% | Myoblasts with parasites [36]: 18.3% | Myoblasts with parasites [37]: 16.3%

IC50 [1]: 182 µM
Structure (SMILES): C=CCOc1ccc(Oc2ccccc2)cc1Br

IC50 [1]: 298 µM
Structure (SMILES): CCSC(=O)OC/C=C(\C)CCC=C(C)C

IC50 [1]: 67 µM
Structure (SMILES): Brc1cc(Oc2ccccc2)ccc1OCCOC1CCCCO1 (stereo not given)

IC50 [1]: 230 µM
Structure (SMILES): C=CCOc1ccc(Oc2ccc([N+](=O)[O-])cc2)cc1

IC50 [1]: 8.1 µM
Structure (SMILES): N#CSCCOc1ccc(OCc2ccccc2)cc1

IC50 [1]: > 250 µM
Structure (SMILES): C=CCOc1ccc(Oc2ccccc2)cc1Cl

IC50 [1]: 185 µM
Structure (SMILES): C=CCOc1ccc(Oc2ccccc2)cc1[N+](=O)[O-]

IC50 [1]: 143 µM
Structure (SMILES): Clc1cc(Oc2ccccc2)ccc1OCCOC1CCCCO1 (stereo not given)

IC50 [1]: 8.6 µM
Structure (SMILES): CC1CS(=O)(=O)CCN1/N=C/c1ccc([N+](=O)[O-])o1 (stereo not given) [NIFURTIMOX]
Myoblasts with parasites [3]: 20% | Myoblasts with parasites [5]: 34.5% | R [10]: 80.25% | R [14]: 70.5% | R [19]: 64.5% | R [22]: 321% | R [23]: 155% | Myoblasts with parasites [30]: 12.5% | Myoblasts with parasites [31]: 14% | Myoblasts with parasites [35]: 16.25%

IC50 [1]: 324 µM
Structure (SMILES): C=CCOc1ccc(Sc2ccccc2)cc1

IC50 [1]: 300 µM
Structure (SMILES): C=CCOc1ccc(Oc2ccc(C(C)=O)cc2)cc1
